From ChEMBL document CHEMBL3632559, “α-Halogenated oxaphosphinanes: Synthesis, unexpected reactions and evaluation as inhibitors of cancer cell proliferation” (Eur J Med Chem, 2015)

What was measured:
Caco-2 = experiment: Antiproliferative activity against human Caco2 cells after 72 hrs by MTT assay; type: functional, cell-based
MDA-MB-435 [1] = experiment: Antimigratory activity in human MDA-MB-435 cells after 24 hrs by vitronectin-coated boyden chamber assay; type: functional, cell-based
Method in brief: (§1)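 Boyden chamber inserts were coated overnight with laminin, fibronectin or vitronectin (human plasma), PBS-washed and blocked 1 h with 0.5% BSA. Cells in DMEM/0.1% BSA were placed in the upper compartment for 24 h with or without compound. Non-migrating cells were wiped off; lower-side cells were methanol-fixed, crystal violet-stained and counted. Run in triplicate. Ki came from Hill fit of dose-log response curves.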

DU-145 = experiment: Antiproliferative activity against human DU145 cells after 72 hrs by MTT assay; type: functional, cell-based
MDA-MB-231 = experiment: Antiproliferative activity against human MDA-MB-231 cells after 72 hrs by MTT assay; type: functional, cell-based
MDA-MB-435 [2] = experiment: Antiproliferative activity against human MDA-MB-435 cells after 72 hrs by MTT assay; type: functional, cell-based; conditions: MDA-MB-435, 72 h
[3] = Antimigratory activity in mouse B16F10 cells after 24 hrs by laminin-coated boyden chamber assay; type: functional, cell-based; conditions: b16-f10; method in brief: as §1
MDA-MB-435 [4] = experiment: Antiinvasive activity in human MDA-MB-435 cells after 24 hrs by matrigel assay in presence of HGF; type: functional, cell-based; conditions: read-out: Ki
Method in brief: (§2)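 Boyden chamber inserts loaded with Matrigel diluted 33-fold in PBS, with HGF in the lower chamber. Cells resuspended in DMEM with 0.1% BSA were plated in the upper compartment and incubated 24 h with or without compound. Cells on the lower membrane surface were methanol-fixed, crystal violet-stained and counted. % Inh was computed against untreated migration. Run in triplicate. EC50/Ki were obtained by Hill fit of dose-log response curves.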

[5] = Antiproliferative activity against human HuH7 cells after 72 hrs by MTT assay; type: functional, cell-based; conditions: Huh-7, 72 h
[6] = Antimigratory activity in mouse B16F10 cells after 24 hrs by vitronectin-coated boyden chamber assay; type: functional, cell-based; conditions: b16-f10; method in brief: as §1
MDA-MB-435 [7] = experiment: Antimigratory activity in human MDA-MB-435 cells after 24 hrs by laminin-coated boyden chamber assay; type: functional, cell-based; method in brief: as §1
MDA-MB-435 [8] = experiment: Antimigratory activity in human MDA-MB-435 cells after 24 hrs by fibronectin-coated boyden chamber assay; type: functional, cell-based; method in brief: as §1
[9] = Antiinvasive activity in mouse B16F10 cells after 24 hrs by matrigel assay in presence of HGF; type: functional, cell-based; conditions: b16-f10; method in brief: as §2
[10] = Antimigratory activity in mouse B16F10 cells after 24 hrs by fibronectin-coated boyden chamber assay; type: functional, cell-based; conditions: b16-f10; method in brief: as §1
[11] = Antiproliferative activity against mouse B16F10 cells after 72 hrs by MTT assay; type: functional, cell-based; conditions: B16-F10, 72 h
MDA-MB-435 [12] = experiment: Cytotoxicity against human MDA-MB-435 cells; type: cell-based
[13] = Cytotoxicity against mouse B16F10 cells; type: cell-based; conditions: b16-f10
[14] = Homo sapiens, Caco-2, 72 h, read-out: IC50
[15] = Homo sapiens, DU-145, 72 h, read-out: IC50
[16] = Homo sapiens, MDA-MB-231, 72 h, read-out: IC50

| Structure (SMILES) | IC50 (Caco-2; caco-2) | Ki (MDA-MB-435 [1]) | IC50 (DU-145; du-145) | IC50 (MDA-MB-231; mda-mb-231) | IC50 (MDA-MB-435 [2]) | Ki [3] | EC50 (MDA-MB-435 [4]) | IC50 [5] | Ki [6] | Ki (MDA-MB-435 [7]) | Ki (MDA-MB-435 [8]) | Ki [9] | Ki [10] | IC50 [11] | IC50 (Caco-2; [14]) | IC50 (DU-145; [15]) | IC50 (MDA-MB-231; [16]) | Activity (MDA-MB-435 [12]) | Activity [13] |
| --- | --- | --- | --- | --- | --- | --- | --- | --- | --- | --- | --- | --- | --- | --- | --- | --- | --- | --- | --- |
| O=[P@@]1(c2ccccc2)O[C@H](COCc2ccccc2)[C@@H](OCc2ccccc2)[C@H](OCc2ccccc2)[C@H]1F | Not Active | 66 nM | Not Active | Not Active | 1.45 nM | 16 nM | 31 nM | 12.1 nM | 40 nM | 34 nM | 28 nM | 33 nM | 22 nM | 1.7 nM | – | – | – | – | – |
| O=[P@@]1(c2ccccc2)O[C@H](COCc2ccccc2)[C@@H](OCc2ccccc2)[C@H](OCc2ccccc2)[C@@H]1I | – | 43 nM | – | – | 0.55 nM | 17 nM | 28 nM | 229 nM | 44 nM | 25 nM | 29 nM | 29 nM | 16 nM | 7.7 nM | 20500 nM | 215 nM | 466 nM | – | – |
| O=[P@@]1(c2ccccc2)O[C@H](COCc2ccccc2)[C@@H](OCc2ccccc2)[C@H](OCc2ccccc2)[C@@H]1Cl | – | 41 nM | – | – | – | 19 nM | 36 nM | – | 34 nM | 23 nM | 28 nM | 35 nM | 49 nM | – | – | – | – | – | – |
| O=[P@]1(c2ccccc2)C=C(OCc2ccccc2)[C@H](OCc2ccccc2)[C@@H](COCc2ccccc2)O1 | – | – | – | – | 0.52 nM | – | – | 37.5 nM | – | – | – | – | – | 4.4 nM | 28400 nM | 116 nM | 286 nM | – | – |
| O=[P@@]1(c2ccccc2)O[C@H](COCc2ccccc2)[C@@H](OCc2ccccc2)[C@H](OCc2ccccc2)[C@@H]1Br | – | 46 nM | – | – | 0.2 nM | 10 nM | 13 nM | 11.6 nM | 21 nM | 34 nM | 39 nM | 17 nM | 46 nM | 4.6 nM | 24700 nM | 102 nM | 445 nM | – | – |
| O=[P@@]1(c2ccccc2)O[C@H](COCc2ccccc2)[C@@H](OCc2ccccc2)[C@H](OCc2ccccc2)[C@H]1Cl | – | 52 nM | – | – | 1.6 nM | 13 nM | 35 nM | 1170 nM | 380 nM | 32 nM | 36 nM | 37 nM | 18 nM | 7.7 nM | 24800 nM | 226 nM | 359 nM | Toxic | Toxic |
| O=[P@@]1(c2ccccc2)O[C@H](COCc2ccccc2)[C@@H](OCc2ccccc2)[C@H](OCc2ccccc2)[C@H]1I | – | 101 nM | – | – | 0.3 nM | 16 nM | 35 nM | 13 nM | 35 nM | 23 nM | 28 nM | 37 nM | 20 nM | 4 nM | 28600 nM | 104 nM | 478 nM | Toxic | Toxic |
| O=[P@@]1(c2ccccc2)O[C@H](COCc2ccccc2)[C@@H](OCc2ccccc2)[C@H](OCc2ccccc2)[C@H]1Br | – | 78 nM | – | – | 0.35 nM | 20 nM | 30 nM | 15.8 nM | 50 nM | 42 nM | 28 nM | 32 nM | 30 nM | 3.8 nM | 29500 nM | 86.5 nM | 432 nM | – | – |
